Source: ChEMBL document CHEMBL5329167, “Design, synthesis and evaluation of halogenated phenazine antibacterial prodrugs targeting nitroreductase enzymes for activation” (RSC Med Chem, 2023)
Values after ≈ are worked out from the molar mass of the structure shown. Active and inactive are the calls of the source. The rule behind the calls is not given here.

Columns and labels:
[1] = system: Staphylococcus epidermidis; assay: Antibacterial activity against Staphylococcus epidermidis 12228 assessed as bacterial growth inhibition incubated for 16 hrs by CLSI based broth microdilution method; assay type: functional
Summary of the method: (§1)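 CLSI broth microdilution in LB: eleven 2-fold serial dilutions, 0.10–100 µM. DMSO vehicle/negative control diluted from 0.5% v/v. Wells seeded with ~10⁵ cells from log-phase culture (OD₆₀₀ 0.6–0.8), held 16 h at 37 °C. MIC taken as the lowest concentration preventing growth by OD₆₀₀ turbidity. Minimum three independent experiments.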

Staphylococcus aureus [2] = assay: Antibacterial activity against methicillin-resistant Staphylococcus aureus 1707 assessed as zone of inhibition at 10 mM incubated for 16 hrs by agar diffusion assay; assay type: functional
Summary of the method: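 Modified Kirby-Bauer disk diffusion. 100 µL MRSA 1707 inoculum (OD₆₀₀ 0.7, ~10⁸ CFU) spread on LB agar and left 30 min. 10 µL of 10 mM DMSO compound solution then pipetted onto the plate. Incubation 16 h at 37 °C; zone of inhibition area (cm²) measured. Three independent experiments.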

Streptococcus pneumoniae = assay: Antibacterial activity against Streptococcus pneumoniae 6303 assessed as bacterial growth inhibition incubated for 16 hrs by CLSI based broth microdilution method; assay type: functional; summary of the method: as §1
[3] = Hemolytic activity against red blood cells (unknown origin) at 200 uM; assay type: toxicity, cell-based, Erythrocyte; conditions: read-out: Activity
Staphylococcus aureus [4] = assay: Antibacterial activity against methicillin-resistant Staphylococcus aureus BAA-1707 assessed as bacterial growth inhibition incubated for 16 hrs by CLSI based broth microdilution method; assay type: functional
Summary of the method: (§2)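 Broth microdilution per CLSI in LB, eleven two-fold serial dilutions spanning 0.10 to 100 µM. Inoculum ~10⁵ cells/well from fresh log-phase culture (OD₆₀₀ 0.6–0.8). MIC taken as lowest concentration preventing growth after 16 h at 37 °C, read by OD₆₀₀ turbidity. DMSO vehicle control, top 0.5% v/v. At least three independent experiments.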

[5] = system: Staphylococcus epidermidis; assay: Antibacterial activity against methicillin-resistant Staphylococcus epidermidis 35984 assessed as bacterial growth inhibition incubated for 16 hrs by CLSI based broth microdilution method; assay type: functional; summary of the method: as §2
Enterococcus = assay: Antibacterial activity against vancomycin-resistant Enterococcus 700221 assessed as bacterial growth inhibition incubated for 16 hrs by CLSI based broth microdilution method; assay type: functional
Summary of the method: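 Growth scored by OD₆₀₀ turbidity after 16 h at 37 °C; MIC is the lowest concentration preventing growth. DMSO vehicle control up to 0.5% v/v. Three or more independent experiments.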

Staphylococcus aureus [6] = assay: Antibacterial activity against methicillin-resistant Staphylococcus aureus 1707 assessed as bacterial growth inhibition incubated for 16 hrs by CLSI based broth microdilution method; assay type: functional; summary of the method: as §2
[7] = Cytotoxicity against HEK293 cells incubated for 48 hrs by MTT assay; assay type: toxicity, cell-based; conditions: human
Summary of the method: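 HEK-293 cells (10⁴/well) in DMEM with 10% FBS, penicillin/streptomycin, settled overnight at 37 °C, 5% CO₂. Medium replaced with compound at 0.10–100 µM (2-fold steps); DMSO as negative control. After 48 h at 37 °C, MTT (5 mg/mL stock) added for 3 h. Formazan dissolved in DMSO, OD read at 570 nm. Eight replicates per treatment.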

[8] = Metal chelating activity assessed as formation of phenazine-iron complex measured for 1 to 60 mins by UV-vis spectroscopy; conditions: time 1-60 min
Summary of the method: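 Compound from a 10 mM DMSO stock diluted in DMSO in a cuvette, alone or with ammonium iron(II) sulfate hexahydrate (10 mM aqueous stock). Spectra of the compound-only cuvette and the iron-containing cuvette are compared by UV-vis spectrometry to judge phenazine–iron(II) complex formation.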

Enterococcus faecalis = assay: Antibacterial activity against Enterococcus faecalis OG1RF assessed as bacterial growth inhibition incubated for 16 hrs by CLSI based broth microdilution method; assay type: functional
Summary of the method: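 Broth microdilution per CLSI in brain-heart infusion: eleven 2-fold dilutions spanning 0.10–100 µM, with DMSO vehicle/negative control topping at 0.5% v/v. Inoculum ~10⁵ cells/well from log-phase culture (OD₆₀₀ 0.6–0.8). 37 °C, 16 h. MIC is the lowest concentration preventing growth, read as OD₆₀₀ turbidity. At least three independent experiments.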

Staphylococcus aureus [9] = assay: Antibacterial activity against methicillin-resistant Staphylococcus aureus BAA-44 assessed as bacterial growth inhibition incubated for 16 hrs by CLSI based broth microdilution method; assay type: functional; summary of the method: as §2
Staphylococcus aureus [10] = assay: Antibacterial activity against Staphylococcus aureus clinical isolate 156 assessed as bacterial growth inhibition incubated for 16 hrs by CLSI based broth microdilution method; assay type: functional
Staphylococcus aureus [11] = assay: Antibacterial activity against Staphylococcus aureus clinical isolate 138 assessed as bacterial growth inhibition incubated for 16 hrs by CLSI based broth microdilution method; assay type: functional
Staphylococcus aureus [12] = assay: Antibacterial activity against Staphylococcus aureus clinical isolate 147 assessed as bacterial growth inhibition incubated for 16 hrs by CLSI based broth microdilution method; assay type: functional
[13] = system: Staphylococcus epidermidis; assay: Antibacterial activity against Staphylococcus epidermidis clinical isolate CL-1 assessed as bacterial growth inhibition incubated for 16 hrs by CLSI based broth microdilution method; assay type: functional
Staphylococcus aureus [14] = assay: Antibacterial activity against Staphylococcus aureus clinical isolate 129 assessed as bacterial growth inhibition incubated for 16 hrs by CLSI based broth microdilution method; assay type: functional
Staphylococcus aureus [15] = assay: Antibacterial activity against methicillin-resistant Staphylococcus aureus clinical isolate 2 assessed as bacterial growth inhibition incubated for 16 hrs by CLSI based broth microdilution method; assay type: functional
Staphylococcus aureus [16] = assay: Antibacterial activity against methicillin-resistant Staphylococcus aureus clinical isolate 1 assessed as bacterial growth inhibition incubated for 16 hrs by CLSI based broth microdilution method; assay type: functional

Row | SMILES | MIC [1] [µM] | diameter of the inhibition zone (DIZ) (Staphylococcus aureus [2]) [cm2] | MIC (Streptococcus pneumoniae) [µM] | hemolysis at 200 µM [3] [%] | MIC (Staphylococcus aureus [4]) [µM] | MIC [5] [µM] | MIC (Enterococcus) [µM] | MIC (Staphylococcus aureus [6]) [µM] | CC50 at 48 h [7] [µM] | Activity [8] | MIC (Enterococcus faecalis) [µM] | MIC (Staphylococcus aureus [9]) [µM] | MIC (Staphylococcus aureus [10]) [µM] | MIC (Staphylococcus aureus [11]) [µM] | MIC (Staphylococcus aureus [12]) [µM] | MIC [13] [µM] | MIC (Staphylococcus aureus [14]) [µM] | MIC (Staphylococcus aureus [15]) [µM] | MIC (Staphylococcus aureus [16]) [µM]
1 | O=[N+]([O-])c1ccc(CS(=O)(=O)Oc2c(Br)cc(Br)c3nc4cc(Cl)ccc4nc23)cc1 | 0.15 (≈ 0.0881 µg/mL) | 0.66 | 0.15 (≈ 0.0881 µg/mL) | < 1 | 0.1 (≈ 0.0588 µg/mL) | 0.39 (≈ 0.229 µg/mL) | 0.59 (≈ 0.347 µg/mL) | 0.1 (≈ 0.0588 µg/mL) | 6.4 | inactive | 4.69 (≈ 2.76 µg/mL) | 0.15 (≈ 0.0881 µg/mL) | – | – | – | – | – | – | –
2 | O=S(=O)(Cc1ccccc1)Oc1c(Br)cc(Br)c2nc3cc(Cl)ccc3nc12 | 3.13 (≈ 1.7 µg/mL) | 0 | 1.56 (≈ 0.847 µg/mL) | – | 2.35 (≈ 1.28 µg/mL) | – | > 100 | 3.13 (≈ 1.7 µg/mL) | 30.3 | inactive | > 100 | – | – | – | – | – | – | – | –
3 | Cc1cccc2nc3c(OS(=O)(=O)Cc4ccccc4)c(Br)c(Cl)c(Br)c3nc12 | > 100 | 0 | > 100 | – | > 100 | > 100 | > 100 | > 100 | 49.6 | inactive | > 100 | > 100 | > 100 | > 100 | > 100 | > 100 | > 100 | – | –
4 | O=[N+]([O-])c1ccc(CS(=O)(=O)Oc2c(Br)cc(Br)c3nc4c(C(F)(F)F)cc(C(F)(F)F)cc4nc23)cc1 | 0.15 (≈ 0.103 µg/mL) | 2.57 | 0.2 (≈ 0.138 µg/mL) | 10.4 | 1.56 (≈ 1.08 µg/mL) | 0.78 (≈ 0.538 µg/mL) | 1.56 (≈ 1.08 µg/mL) | 1.56 (≈ 1.08 µg/mL) | 2.9 | inactive | 0.78 (≈ 0.538 µg/mL) | 4.69 (≈ 3.23 µg/mL) | – | – | – | – | – | – | –
5 | Oc1c(Br)cc(Br)c2nc3cc(Cl)ccc3nc12 | 0.3 (≈ 0.117 µg/mL) | 1.7 | 0.3 (≈ 0.117 µg/mL) | < 1 | 0.075 (≈ 0.0291 µg/mL) | – | – | 0.1 (≈ 0.0388 µg/mL) | – | Active | – | 0.15 (≈ 0.0583 µg/mL) | – | – | – | – | – | – | –
6 | COc1cccc(OC)c1C(=O)N[C@@H]1C(=O)N2[C@@H]1SC(C)(C)[C@@H]2C(=O)O [METHICILLIN] | – | – | – | – | – | – | – | – | – | – | – | – | 25 (≈ 9.51 µg/mL) | 37.5 (≈ 14.3 µg/mL) | 6.25 (≈ 2.38 µg/mL) | 12.5 (≈ 4.76 µg/mL) | 37.5 (≈ 14.3 µg/mL) | > 100 | 37.5 (≈ 14.3 µg/mL)
7 | O=S(=O)(Cc1ccccc1)Oc1c(Br)cc(Br)c2nc3c(C(F)(F)F)cc(C(F)(F)F)cc3nc12 | 0.15 (≈ 0.0966 µg/mL) | 1.07 | 0.2 (≈ 0.129 µg/mL) | – | > 100 | 1.56 (≈ 1 µg/mL) | 0.78 (≈ 0.502 µg/mL) | > 100 | 3.6 | inactive | 0.39 (≈ 0.251 µg/mL) | 18.8 (≈ 12.1 µg/mL) | – | – | – | – | – | – | –
8 | CN[C@H](CC(C)C)C(=O)N[C@H]1C(=O)N[C@@H](CC(N)=O)C(=O)N[C@H]2C(=O)N[C@H]3C(=O)N[C@H](C(=O)N[C@H](C(=O)O)c4cc(O)cc(O)c4-c4cc3ccc4O)[C@H](O)c3ccc(c(Cl)c3)Oc3cc2cc(c3O[C@@H]2O[C@H](CO)[C@@H](O)[C@H](O)[C@H]2O[C@H]2C[C@](C)(N)[C@H](O)[C@H](C)O2)Oc2ccc(cc2Cl)[C@H]1O [VANCOMYCIN] | 1.56 (≈ 2.26 µg/mL) | – | 0.59 (≈ 0.855 µg/mL) | < 1 | – | 0.59 (≈ 0.855 µg/mL) | > 100 | – | – | – | 1.56 (≈ 2.26 µg/mL) | 0.3 (≈ 0.435 µg/mL) | – | – | – | 0.59 (≈ 0.855 µg/mL) | – | – | –
9 | CN(C)[C@@H]1C(O)=C(C(N)=O)C(=O)[C@@]2(O)C(O)=C3C(=O)c4c(O)cccc4[C@@](C)(O)[C@H]3C[C@@H]12 [TETRACYCLINE] | – | – | – | – | – | – | – | – | – | – | – | – | 0.15 (≈ 0.0667 µg/mL) | 0.15 (≈ 0.0667 µg/mL) | 0.1 (≈ 0.0444 µg/mL) | 25 (≈ 11.1 µg/mL) | 0.1 (≈ 0.0444 µg/mL) | 0.1 (≈ 0.0444 µg/mL) | 0.1 (≈ 0.0444 µg/mL)
10 | CC[C@H]1OC(=O)[C@H](C)[C@@H](O[C@H]2C[C@@](C)(OC)[C@@H](O)[C@H](C)O2)[C@H](C)[C@@H](O[C@@H]2O[C@H](C)C[C@H](N(C)C)[C@H]2O)[C@](C)(O)C[C@@H](C)C(=O)[C@H](C)[C@@H](O)[C@]1(C)O [ERYTHROMYCIN] | – | – | – | – | – | – | – | – | – | – | – | – | > 100 | > 100 | 37.5 (≈ 27.5 µg/mL) | > 100 | > 100 | 18.8 (≈ 13.8 µg/mL) | 100 (≈ 73.4 µg/mL)
11 | Oc1c(Br)cc(Br)c2nc3c(C(F)(F)F)cc(C(F)(F)F)cc3nc12 | 0.1 (≈ 0.049 µg/mL) | 4.58 | 0.1 (≈ 0.049 µg/mL) | 16.7 | 0.15 (≈ 0.0735 µg/mL) | 0.05 (≈ 0.0245 µg/mL) | 0.2 (≈ 0.098 µg/mL) | 0.1 (≈ 0.049 µg/mL) | – | Active | 0.1 (≈ 0.049 µg/mL) | 0.15 (≈ 0.0735 µg/mL) | – | – | – | – | – | – | –
12 | NC[C@H]1O[C@H](O[C@H]2[C@H](O)[C@@H](O[C@H]3O[C@H](CO)[C@@H](O)[C@H](N)[C@H]3O)[C@H](N)C[C@@H]2N)[C@H](N)C[C@@H]1O [TOBRAMYCIN] | – | – | – | – | – | – | – | – | – | – | – | – | 12.5 (≈ 5.84 µg/mL) | 12.5 (≈ 5.84 µg/mL) | 6.25 (≈ 2.92 µg/mL) | 1.56 (≈ 0.729 µg/mL) | > 100 | 6.25 (≈ 2.92 µg/mL) | 6.25 (≈ 2.92 µg/mL)
13 | O=S(=O)(Cc1ccccc1)Oc1c(Br)cc(Br)c2nc3ccccc3nc12 | > 100 | 0 | > 100 | – | > 100 | > 100 | > 100 | > 100 | > 100 | inactive | > 100 | > 100 | > 100 | > 100 | > 100 | > 100 | > 100 | – | –
